Test results taken from ChEMBL document CHEMBL1128385, “Three-dimensional quantitative structure-activity relationships of somatostatin analogues. 1. Comparative molecular field analysis of growth hormone release-inhibiting potencies” (J Med Chem, 1995).
Where a SMILES comes first, the peptide text is derived from it. Bridges are numbered along the chain shown (N, C = ends). [ ]: non-standard residue; d: D form. Phe(4-Cl) = N[C@@H](Cc1ccc(Cl)cc1)C(=O)O; 2Nal = N[C@@H](Cc1ccc2ccccc2c1)C(=O)O; d2Nal = N[C@H](Cc1ccc2ccccc2c1)C(=O)O; Abu = CC[C@H](N)C(=O)O

Species on record: Rattus norvegicus
Assay: In vitro GH release inhibiting potency on anterior pitutaries from adult male rats, relative to somatostatin
Type: functional
Summary of the method: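 Rat anterior pituitary cells (adult males, 200-250 g), trypsin/DNase dispersed, plated 2 × 10^5 cells/well, cultured 96 h at 37 °C in serum-supplemented DMEM. After washing, cells were pulsed 3 h at 37 °C with 1 nM GRF(1-29)NH2 ± graded analogue doses in medium 199/1% BSA, quadruplicate wells. Medium GH was measured by double-antibody RIA. Potency relative to somatostatin (=1.0) came from four-point assay (mean of ≥3 experiments) or IC50 comparison.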

Compound	GHI
CC(C)[C@@H]1NC(=O)C(CCCCN)NC(=O)[C@@H](Cc2c[nH]c3ccccc23)NC(=O)C(Cc2ccccc2)NC(=O)[C@@H]2CCCN2C(=O)C(Cc2ccccc2)NC1=O (single isomer, unassigned)	0.29
C[C@@H](O)[C@@H]1NC(=O)[C@H](CCCCN)NC(=O)[C@@H](Cc2c[nH]c3ccccc23)NC(=O)[C@H](Cc2ccccc2)NC(=O)[C@@H](NC(=O)[C@H](N)Cc2ccccc2)CSSC[C@@H](C(=O)N[C@@H](Cc2ccc3ccccc3c2)C(N)=O)NC1=O	0.22
CC(C)[C@@H]1NC(=O)[C@H](CCCCN)NC(=O)[C@@H](Cc2c[nH]c3ccccc23)NC(=O)[C@H](Cc2ccc(O)cc2)NC(=O)[C@H](NC(=O)[C@H](N)C(c2ccccc2)c2ccccc2)CSSC[C@@H](C(=O)N[C@@H](Cc2ccc3ccccc3c2)C(N)=O)NC1=O	0.91
C[C@@H](O)[C@@H]1NC(=O)[C@H](CCCCN)NC(=O)[C@H](Cc2c[nH]c3ccc(F)cc23)NC(=O)[C@H](Cc2ccccc2)NC(=O)[C@H](Cc2ccccc2)NC(=O)CCCCCCNC(=O)[C@H](Cc2ccccc2)NC1=O (stereo in doubt)	6.7
CC(C)C1NC(=O)[C@H](CCCCN)NC(=O)[C@@H](Cc2c[nH]c3ccccc23)NC(=O)C(Cc2ccc(O)cc2)NC(=O)CCSSCC(C(=O)N[C@@H](Cc2ccccc2)C(N)=O)NC1=O (single isomer, unassigned)	23
C[C@@H](O)[C@@H]1NC(=O)[C@H](CCCCN)NC(=O)[C@@H](Cc2c[nH]c3ccccc23)NC(=O)[C@H](Cc2c[nH]c3ccccc23)NC(=O)[C@H](Cc2ccccc2)NC(=O)CCCCCCNC(=O)[C@H](Cc2ccccc2)NC1=O (stereo in doubt)	16.7
NCCCC[C@@H]1NC(=O)[C@@H](Cc2c[nH]c3ccccc23)NC(=O)[C@H](Cc2ccc(O)cc2)NC(=O)[C@@H](NC(=O)[C@H](N)Cc2ccccc2)CSSC[C@@H](C(=O)N[C@@H](Cc2ccc3ccccc3c2)C(N)=O)NC(=O)[C@H](CO)NC1=O	0.03
C[C@@H](O)[C@@H]1NC(=O)[C@H](CCCCN)NC(=O)[C@@H](Cc2c[nH]c3ccccc23)NC(=O)[C@H](Cc2ccc(F)cc2)NC(=O)[C@H](Cc2ccccc2)NC(=O)CCCCCCNC(=O)[C@H](Cc2ccccc2)NC1=O (stereo in doubt)	20
C[C@@H](O)[C@@H]1NC(=O)[C@H](CCCCN)NC(=O)[C@@H](Cc2c[nH]c3ccccc23)NC(=O)[C@H](Cc2cscn2)NC(=O)[C@H](Cc2ccccc2)NC(=O)CCCCCCNC(=O)[C@H](Cc2ccccc2)NC1=O (stereo in doubt)	5
CC(C)[C@H](NC(=O)[C@H](CCCCN)NC(=O)[C@@H](Cc1c[nH]c2ccccc12)NC(=O)[C@H](Cc1ccc(O)cc1)NC(=O)[C@H](C)NC(=O)[C@H](N)Cc1ccc2ccccc2c1)C(=O)N[C@@H](C)C(=O)N[C@H](C(N)=O)[C@@H](C)O (H-[d2Nal]AY[dW]KVAT-NH2)	435
C[C@@H](O)[C@@H]1NC(=O)C(CCCCN)NC(=O)[C@@H](Cc2c[nH]c3ccccc23)NC(=O)C(Cc2ccc(O)cc2)NC(=O)[C@@H]2CCCN2C(=O)C(Cc2ccccc2)NC1=O (single isomer, unassigned)	0.07
CC(C)[C@@H]1NC(=O)[C@H](CCCN)NC(=O)[C@@H](Cc2c[nH]c3ccccc23)NC(=O)[C@H](Cc2ccc(O)cc2)NC(=O)[C@H](NC(=O)[C@H](N)Cc2ccc3ccccc3c2)CSSC[C@@H](C(=O)N[C@@H](Cc2ccc3ccccc3c2)C(N)=O)NC1=O	4.17
C[C@@H](O)[C@H](NC(=O)[C@@H]1CSSC[C@H](NC(=O)[C@H](N)Cc2ccc3ccccc3c2)C(=O)N[C@@H](Cc2ccc(O)cc2)C(=O)N[C@H](Cc2c[nH]c3ccccc23)C(=O)N[C@@H](CCCCN)C(=O)N[C@@H]([C@@H](C)O)C(=O)N1)C(N)=O	0.19
Cc1ccc2[nH]cc(C[C@@H]3NC(=O)[C@H](Cc4ccccc4)NC(=O)[C@H](Cc4ccccc4)NC(=O)CCCCCCNC(=O)[C@H](Cc4ccccc4)NC(=O)[C@H]([C@@H](C)O)NC(=O)[C@H](CCCCN)NC3=O)c2c1 (stereo in doubt)	14
CC(C)[C@@H]1NC(=O)[C@H](CCCCN)NC(=O)[C@@H](Cc2c[nH]c3ccccc23)NC(=O)[C@H](Cc2ccc(O)cc2)NC(=O)[C@H](NC(=O)[C@H](N)Cc2ccccc2)CSSC[C@@H](C(=O)N[C@@H](Cc2ccc3ccccc3c2)C(=O)O)NC1=O	0.06
CC[C@@H]1NC(=O)[C@H](CCCCN)NC(=O)[C@@H](Cc2c[nH]c3ccccc23)NC(=O)[C@H](Cc2ccc(O)cc2)NC(=O)[C@@H](NC(=O)[C@H](N)Cc2ccccc2)CSSC[C@@H](C(=O)N[C@@H](Cc2ccc3ccccc3c2)C(N)=O)NC1=O (H-[dF]CY[dW]K[Abu]C[2Nal]-NH2; disulfide 2-7)	0.03
C[C@@H](O)[C@@H]1NC(=O)[C@H](CCCN)NC(=O)[C@@H](Cc2c[nH]c3ccccc23)NC(=O)[C@H](Cc2ccccc2)NC(=O)[C@H](Cc2ccccc2)NC(=O)CCCCCCNC(=O)[C@H](Cc2ccccc2)NC1=O (stereo in doubt)	20
C[C@@H](O)[C@@H]1NC(=O)[C@H](CCCCN)NC(=O)[C@@H](Cc2c[nH]c3ccccc23)NC(=O)[C@H](Cc2ccc(O)cc2)NC(=O)[C@H](Cc2ccccc2)NC(=O)CCCCCCNC(=O)[C@H](Cc2ccccc2)NC1=O (stereo in doubt)	1.04
C[C@@H](O)[C@@H]1NC(=O)[C@H](Cc2ccc(N)cc2)NC(=O)[C@H](Cc2cn(C)c3ccccc23)NC(=O)[C@H](Cc2ccccc2)NC(=O)[C@H](Cc2ccccc2)NC(=O)CCCCCCNC(=O)[C@H](Cc2ccccc2)NC1=O (stereo in doubt)	1.8
CC1NC(=O)[C@H]([C@@H](C)O)NC(=O)C(CCCCN)NC(=O)[C@@H](Cc2c[nH]c3ccccc23)NC(=O)C(Cc2ccccc2)NC(=O)[C@@H]2CCCN2C1=O (single isomer, unassigned; 58)	16.7
C[C@@H](O)[C@@H]1NC(=O)[C@H](CCCCN)NC(=O)[C@H](Cc2c[nH]c3ccc(Br)cc23)NC(=O)[C@H](Cc2ccccc2)NC(=O)[C@H](Cc2ccccc2)NC(=O)CCCCCCNC(=O)[C@H](Cc2ccccc2)NC1=O (stereo in doubt)	50
CC1C(=O)N[C@@H](Cc2ccccc2)C(=O)NC(Cc2c[nH]c3ccccc23)C(=O)N[C@@H](CCCCN)C(=O)NC([C@@H](C)O)C(=O)N[C@@H](Cc2ccccc2)C(=O)N1C (single isomer, unassigned)	0.29
C[C@@H](O)[C@@H]1NC(=O)C(CCCCN)NC(=O)[C@@H](Cc2c[nH]c3ccccc23)NC(=O)C(Cc2ccccc2)NC(=O)[C@@H]2CCCN2C(=O)[C@@H]2CCCN2C1=O (single isomer, unassigned)	125
CC(C)[C@H](NC(=O)[C@H](CCCCN)NC(=O)[C@@H](Cc1c[nH]c2ccccc12)NC(=O)[C@H](Cc1ccc(O)cc1)NC(=O)[C@H](C)NC(=O)[C@H](N)Cc1ccc(Cl)cc1)C(=O)N[C@@H](C)C(=O)N[C@H](Cc1ccccc1)C(N)=O	417
C[C@@H]1NC(=O)[C@H](Cc2ccccc2)NC(=O)CCCCCCNC(=O)[C@H](Cc2ccccc2)NC(=O)[C@H]([C@@H](C)O)NC(=O)[C@H](CCCCN)NC(=O)[C@@H](Cc2c[nH]c3ccccc23)NC1=O (stereo in doubt)	6.25
C[C@@H](O)[C@H](NC(=O)[C@H](Cc1ccccc1)NC(=O)[C@@H](NC(=O)[C@H](CCCCN)NC(=O)[C@@H](Cc1c[nH]c2ccccc12)NC(=O)[C@H](Cc1ccc(O)cc1)NC(=O)[C@H](Cc1ccc(Cl)cc1)NC(=O)[C@H](N)Cc1ccccc1)[C@@H](C)O)C(N)=O (H-[dF][Phe(4-Cl)]Y[dW]KTFT-NH2)	3.4
